Measurements reported in ChEMBL document CHEMBL3774374, “The Effect of Small Molecules on Sterol Homeostasis: Measuring 7-Dehydrocholesterol in Dhcr7-Deficient Neuro2a Cells and Human Fibroblasts” (J Med Chem, 2016).
Calls of active or inactive are those of the source. The rule behind the calls is not given here.

Legend:
N2a [1] = test: Decrease in lanosterol levels in mouse Neuro2a cells by LC-MS analysis; assay type: functional, cell-based
How it was run: (§1)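 Control Neuro2a cells (10000/well, 0.5% FBS) on compound, 24 h. Hoechst cell count, then methanol lysis with labelled standards (d7-7-DHC, 13C3-desmosterol, 13C3-lanosterol), PTAD derivatization 20 min at RT, UPLC-MS SRM. GC-MS of silylated extract for further sterols.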

N2a [2] = test: Increase in 7-DHC levels in Dhcr7-deficient mouse Neuro2a cells at 200 nM after 24 hrs by LC-MS analysis; assay type: functional, cell-based
How it was run: (§2)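 384-well screen: Dhcr7-deficient Neuro2a cells (13000/well, 0.5% FBS) with compound at 20 or 200 nM (five wells each), 24 h at 37 °C. Cells counted after Hoechst imaging, then methanol lysis with d7-7-DHC standard, PTAD derivatization 20 min at RT, UPLC-MS SRM (7-DHC 560→365). Read-out is pg 7-DHC per cell.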

N2a [3] = test: Decrease in desmosterol levels in mouse Neuro2a cells by LC-MS analysis; assay type: functional, cell-based; how it was run: as §1
N2a [4] = test: Increase in 7-DHC levels in mouse Neuro2a cells at 100 nM by LC-MS analysis; assay type: functional
How it was run: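 Control Neuro2a cells in 96-well plates, treated at 1, 10 and 100 nM. 7-DHC measured by PTAD derivatization and UPLC-MS against deuterated 7-DHC standard; n > 3.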

[5] = molecular target: T1, 3-beta-hydroxysteroid-Delta(8),Delta(7)-isomerase (Mus musculus) (UniProt P70245); test: Inhibition of delta 8-7 isomerase in Dhcr7-deficient mouse Neuro2a cells assessed as decrease in 7-DHC levels at 20 nM after 24 hrs by LC-MS analysis; assay type: cell-based
T1 sequence (whole entry): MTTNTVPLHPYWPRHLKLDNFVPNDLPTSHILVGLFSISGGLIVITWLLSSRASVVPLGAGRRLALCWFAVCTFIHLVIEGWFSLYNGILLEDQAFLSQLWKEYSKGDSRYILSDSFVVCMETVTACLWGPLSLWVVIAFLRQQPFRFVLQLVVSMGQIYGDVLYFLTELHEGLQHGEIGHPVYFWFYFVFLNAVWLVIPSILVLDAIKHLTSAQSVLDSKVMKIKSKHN
How it was run: (§3)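 384-well screen: Dhcr7-deficient Neuro2a cells (13000/well) dispensed in 0.5% FBS medium onto predeposited compound (five wells each at 20 and 200 nM) and incubated 24 h at 37 °C. Nuclei Hoechst-stained and counted by automated imaging. Cells lysed in MeOH with deuterated and 13C standards, then derivatised with PTAD for 20 min at RT. 7-DHC measured by isocratic UPLC-MS (SRM) and expressed as pg per cell; DMSO wells served as controls.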

[6] = molecular target: T1, 3-beta-hydroxysteroid-Delta(8),Delta(7)-isomerase (Mus musculus); test: Inhibition of delta 8-7 isomerase in Dhcr7-deficient mouse Neuro2a cells assessed as decrease in 7-DHC levels at 1 uM by LC-MS/GC-MS analysis; assay type: cell-based
How it was run: (§4)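 Dhcr7-deficient Neuro2a cells (13000/well, 0.5% FBS medium) on predeposited compound, 24 h at 37 °C. Hoechst-stained and imaged to count cells. Lysed in methanol containing isotope-labelled sterol standards, derivatized with PTAD 20 min at RT, then isocratic C18 UPLC-MS/SRM. Remaining extract silylated with BSTFA for GC-MS, quantified against d7-cholesterol. Follow-up runs in triplicate.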

[7] = molecular target: T2, Delta(24)-sterol reductase (Mus musculus) (UniProt Q8VCH6); test: Inhibition of DR24 in Dhcr7-deficient mouse Neuro2a cells assessed as decrease in 7-DHC levels at 200 nM after 24 hrs by LC-MS analysis; assay type: cell-based; how it was run: as §2
T2 sequence (whole entry): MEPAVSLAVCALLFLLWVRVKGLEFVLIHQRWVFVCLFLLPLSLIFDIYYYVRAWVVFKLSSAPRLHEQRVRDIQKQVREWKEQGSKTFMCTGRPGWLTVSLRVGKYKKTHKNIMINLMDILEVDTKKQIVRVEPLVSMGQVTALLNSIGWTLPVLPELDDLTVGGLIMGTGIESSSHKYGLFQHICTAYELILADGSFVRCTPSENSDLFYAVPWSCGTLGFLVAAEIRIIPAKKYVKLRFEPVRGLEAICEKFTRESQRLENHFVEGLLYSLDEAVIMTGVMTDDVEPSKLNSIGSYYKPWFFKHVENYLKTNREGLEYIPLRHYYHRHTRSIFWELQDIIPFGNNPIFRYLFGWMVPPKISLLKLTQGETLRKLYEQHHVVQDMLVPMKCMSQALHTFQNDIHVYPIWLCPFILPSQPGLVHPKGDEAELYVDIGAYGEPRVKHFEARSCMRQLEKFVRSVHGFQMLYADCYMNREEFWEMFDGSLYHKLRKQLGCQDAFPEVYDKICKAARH

[8] = molecular target: T2, Delta(24)-sterol reductase (Mus musculus); test: Inhibition of DR24 in Dhcr7-deficient mouse Neuro2a cells assessed as decrease in 7-DHC levels at 1 uM by LC-MS/GC-MS analysis; assay type: cell-based; how it was run: as §4
[9] = molecular target: T2, Delta(24)-sterol reductase (Mus musculus); test: Inhibition of DR24 in Dhcr7-deficient mouse Neuro2a cells assessed as decrease in 7-DHC levels at 20 nM after 24 hrs by LC-MS analysis; assay type: cell-based; how it was run: as §2
Fibroblast = test: Decrease in cholesterol levels in human SLOS fibroblasts at 10 nM after 5 days by LC-MS/GC-MS analysis; assay type: functional, cell-based
How it was run: (§5)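 SLOS patient skin fibroblasts (passage 8–20) grown in 96-well plates in delipidated serum with compound for 5 days; three different SLOS lines. Sterols quantified by PTAD-derivatized UPLC-MS plus GC-MS; 7-DHC expressed as percentage of untreated cells.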

[10] = molecular target: T1, 3-beta-hydroxysteroid-Delta(8),Delta(7)-isomerase (Mus musculus); test: Inhibition of delta 8-7 isomerase in Dhcr7-deficient mouse Neuro2a cells assessed as increase in zymosterol levels at 1 uM by LC-MS/GC-MS analysis; assay type: cell-based
How it was run: (§6)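 Follow-up (verification) assay in 96-well plates, run as the 384-well screen, in triplicate, at varying compound concentrations. Cells counted by Hoechst imaging, washed with PBS, then lysed in MeOH with BHT/TPP and isotope standards (d7-Chol, d7-7-DHC, 13C3-Des, 13C3-Lan). Sterols derivatised with PTAD for 20 min at RT and quantified by C18 UPLC-MS (SRM). Remaining sample silylated with BSTFA and run on GC-MS, quantified against d7-Chol.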

[11] = molecular target: T3, Delta(24)-sterol reductase (Homo sapiens) (UniProt Q15392); test: Inhibition of DR24 in human SLOS fibroblasts assessed as decrease in 7-DHC levels at 10 nM after 5 days by LC-MS/GC-MS analysis; how it was run: as §5
T3 sequence (whole entry): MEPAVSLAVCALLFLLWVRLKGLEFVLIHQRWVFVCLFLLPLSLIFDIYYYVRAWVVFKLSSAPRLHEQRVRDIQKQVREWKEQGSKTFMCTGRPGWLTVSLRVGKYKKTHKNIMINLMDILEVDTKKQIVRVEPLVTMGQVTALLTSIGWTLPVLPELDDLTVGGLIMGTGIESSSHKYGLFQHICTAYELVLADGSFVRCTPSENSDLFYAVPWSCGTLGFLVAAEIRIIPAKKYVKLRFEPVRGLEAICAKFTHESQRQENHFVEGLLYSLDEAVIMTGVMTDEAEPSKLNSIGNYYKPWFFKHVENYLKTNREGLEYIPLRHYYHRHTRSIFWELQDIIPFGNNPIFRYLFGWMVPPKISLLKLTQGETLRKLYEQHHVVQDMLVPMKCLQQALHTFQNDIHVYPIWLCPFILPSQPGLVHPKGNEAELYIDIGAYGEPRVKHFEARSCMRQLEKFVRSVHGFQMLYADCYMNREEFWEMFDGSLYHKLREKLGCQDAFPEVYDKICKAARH

[12] = molecular target: 3-beta-hydroxysteroid-Delta(8),Delta(7)-isomerase (Homo sapiens) (UniProt Q15125); test: Inhibition of delta 8-7 isomerase in human SLOS fibroblasts assessed as decrease in 7-DHC levels at 10 nM after 5 days by LC-MS/GC-MS analysis; how it was run: as §5
[13] = molecular target: T1, 3-beta-hydroxysteroid-Delta(8),Delta(7)-isomerase (Mus musculus); test: Inhibition of delta 8-7 isomerase in Dhcr7-deficient mouse Neuro2a cells assessed as increase in zymostenol levels at 1 uM by LC-MS/GC-MS analysis; assay type: cell-based; how it was run: as §6
[14] = Cytotoxicity against human SLOS fibroblasts at 5 uM after 5 days by Cell Titer assay; assay type: cell-based; conditions: fibroblast, 120 h
[15] = molecular target: T2, Delta(24)-sterol reductase (Mus musculus); test: Inhibition of DR24 in mouse Neuro2a cells assessed as decrease in 7-DHC levels at 1 uM by LC-MS/GC-MS analysis; assay type: cell-based; how it was run: as §1
[16] = molecular target: T1, 3-beta-hydroxysteroid-Delta(8),Delta(7)-isomerase (Mus musculus); test: Inhibition of delta 8-7 isomerase in Dhcr7-deficient mouse Neuro2a cells assessed as decrease in 7-DHC levels at 200 nM after 24 hrs by LC-MS analysis; assay type: cell-based; how it was run: as §3
[17] = molecular target: T1, 3-beta-hydroxysteroid-Delta(8),Delta(7)-isomerase (Mus musculus); test: Inhibition of delta 8-7 isomerase in mouse Neuro2a cells assessed as decrease in 7-DHC levels at 1 uM by LC-MS/GC-MS analysis; assay type: cell-based; how it was run: as §1
[18] = molecular target: T1, 3-beta-hydroxysteroid-Delta(8),Delta(7)-isomerase (Mus musculus); test: Inhibition of delta 8-7 isomerase in Dhcr7-deficient mouse Neuro2a cells assessed as decrease in cholesterol levels at 1 uM by LC-MS/GC-MS analysis; assay type: cell-based; how it was run: as §6
[19] = molecular target: T3, Delta(24)-sterol reductase (Homo sapiens); test: Inhibition of DR24 in human SLOS fibroblasts assessed as decrease in 7-DHC levels at 100 nM after 5 days by LC-MS/GC-MS analysis
How it was run: (§7)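 SLOS patient skin fibroblasts (passage 8–20; three different lines) grown in 96-well plates in delipidated serum with compound for 5 days. 7-DHC and cholesterol quantified by PTAD-derivatisation UPLC-MS with isotopic standards. Values expressed as percentage of 7-DHC in the same cells grown without compound.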

[20] = molecular target: 3-beta-hydroxysteroid-Delta(8),Delta(7)-isomerase (Homo sapiens) (UniProt Q15125); test: Inhibition of delta 8-7 isomerase in human SLOS fibroblasts assessed as decrease in 7-DHC levels at 100 nM after 5 days by LC-MS/GC-MS analysis; how it was run: as §7

Sequence of 3-beta-hydroxysteroid-Delta(8),Delta(7)-isomerase (Homo sapiens) (Q15125 whole entry): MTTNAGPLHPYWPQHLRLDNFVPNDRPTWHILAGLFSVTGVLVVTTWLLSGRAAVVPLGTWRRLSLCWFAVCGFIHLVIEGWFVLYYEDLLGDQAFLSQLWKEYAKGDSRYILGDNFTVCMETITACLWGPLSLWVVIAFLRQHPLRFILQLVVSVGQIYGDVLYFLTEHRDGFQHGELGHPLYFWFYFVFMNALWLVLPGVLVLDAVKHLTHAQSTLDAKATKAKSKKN

O=C1CCc2ccc(OCCCCN3CCN(c4cccc(Cl)c4Cl)CC3)cc2N1 [ARIPIPRAZOLE]
Activity (N2a [1]): Active
Activity (N2a [2]): Active
Activity (N2a [3]): Active
fold change (FC) (N2a [4]): 40

CCN(CC)CCOc1ccc(C(=C(Cl)c2ccccc2)c2ccccc2)cc1 [CLOMIPHENE]
inhibition [5]: Active
inhibition [6]: Active
inhibition [7]: Active
inhibition [8]: Active
inhibition [9]: Active
Activity (Fibroblast): inactive
inhibition [10]: Active
inhibition [11]: Active
inhibition [12]: Active
inhibition [13]: Active
Activity [14]: Non-toxic
Decrease in 7-DHC levels (active/inactive call) [15]: Active
inhibition [16]: Active
Activity (decrease in 7-DHC levels) [17]: Active
inhibition [18]: Active

CN(C)CCOc1ccc(/C(=C(/CCCl)c2ccccc2)c2ccccc2)cc1 [TOREMIFENE]
inhibition [6]: Active
inhibition [19]: Active
inhibition [8]: Active
inhibition [20]: Active
inhibition [10]: Active
inhibition [13]: Active
Activity [14]: Toxic
inhibition [15]: Active
Activity (decrease in 7-DHC levels) [17]: Active
inhibition [18]: Active
